Screening data as filed in PubChem BioAssay.
Shown are actives, neighbours in structure and some others; about 5.2% of the full set was active somewhere.
ALR inh: blocks human ALR sulfhydryl oxidase activity. purified ALR, DTT oxidation, H2O2 HRP-luminol luminescence. AID 485317. 290,000 compounds, 3.8% hits. P55789. inhibition, % (no concentration beside the values);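 active = mean replicate inhibition above about 79%, with every replicate also reaching it, limit read from the data; inconclusive = only one of the two criteria met; inactive = mean below limit and not every replicate reaching it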
Target sequence (P55789 whole entry, looked up): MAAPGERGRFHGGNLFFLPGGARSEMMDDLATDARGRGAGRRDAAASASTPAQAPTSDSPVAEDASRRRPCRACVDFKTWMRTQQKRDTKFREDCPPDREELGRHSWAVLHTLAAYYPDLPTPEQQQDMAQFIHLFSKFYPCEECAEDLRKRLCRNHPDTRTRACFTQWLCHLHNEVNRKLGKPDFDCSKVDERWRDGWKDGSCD
M18AAP inhibitor: PfM18AAP enzyme inhibition. recombinant PfM18AAP, H-Glu-NHMec fluorogenic cleavage. inhibition, % at 7.35 µM. 290,000 compounds, 1.2% hits;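 active = inhibition above the campaign mean inhibition over all tested compounds plus 3 SD, cut at about 28% in these data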;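 note: 0% = plate median of test compound wells and 100% = 2 mM ZnCl2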
ZTA DNA inh: ZTA (EBV) inhibition in EBNA-1 counter-screen; inhibition, % at 11 µM; ZTA-DNA binding, fluorescence polarization; 320,000 compounds, 0.15% hits; AID 2234; in the data active = inhibition above about 33%
Target sequence (P03206 whole entry, looked up): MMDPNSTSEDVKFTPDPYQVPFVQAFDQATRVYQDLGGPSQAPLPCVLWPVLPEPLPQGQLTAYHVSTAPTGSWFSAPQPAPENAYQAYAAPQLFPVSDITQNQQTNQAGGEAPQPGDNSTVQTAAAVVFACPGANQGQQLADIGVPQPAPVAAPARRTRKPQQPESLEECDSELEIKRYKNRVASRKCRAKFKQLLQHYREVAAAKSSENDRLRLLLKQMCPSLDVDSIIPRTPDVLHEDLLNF
core dimer inh: HCV core protein dimerization inhibition; TR-FRET GST/Flag-core106 dimerization, 1536-well; inhibition, % at 5 µM; 300,000 compounds, 0.33% hits; AID 1899;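 active = inhibition above the mean of all tested compounds plus 3 SD, set per screening campaign, cut at about 45% in these data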
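test system = GST/Flag-tagged HCV core106 proteins | probe or stimulus = Eu donor and XL665 acceptor anti-tag antibodies | times = compound-protein-antibody incubation 4 h at 22.5 °C | signal = TR-FRET, excitation 340 nm, emission 617 and 671 nm | measure = percent inhibition of core106 dimerization signal | controls = wells lacking GST-core106 and wells with excess unlabelled core106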
NS3 helicase inh: blocks Hepatitis C virus NS3 helicase unwinding | NS3 helicase DNA unwinding, Cy5 molecular beacon fluorescence | inhibition, % at 10.9 µM | 290,000 compounds, 0.56% hits | AID 1800;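 active = inhibition above the mean of all tested compounds plus 3 SD, set per campaign, cut at about 35% in these data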;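 note: 0% = DMSO wells and 100% = thioflavine S control wells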
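test system = hepatitis C virus NS3 helicase domain fragment enzyme | reagent = annealed dual-labelled DNA beacon duplex, ATP-started | times = 1 h at 25 °C | detection = Cy5 fluorescence, 0 and 60 min reads | read-out basis = percent inhibition from t60/t0 fluorescence ratio | control set = DMSO and thioflavine S | replication = one well per compound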
EBNA-1 inh: blocks EBNA-1 binding to DNA | inhibition, % at 14.8 µM | EBNA-1 DNA binding, fluorescence polarization | 300,000 compounds, 0.34% hits; in the data active = inhibition above about 28%
Numbers without * were called inactive; ? = inconclusive; · = no result given.

SMILES | ALR inh | M18AAP inhibitor | ZTA DNA inh | core dimer inh | NS3 helicase inh | EBNA-1 inh
Cc1cc(=O)oc2cc(OC(C)C(=O)O)c(Cl)cc12 (stereo not drawn) | 1.4 | 2.1 | -7.4 | -3.6 | -6.3 | -1.9
CC(Oc1cccc(Cl)c1)C(=O)N(C)CC(=O)Nc1ccc(N2CCOCC2)cc1 (stereo not drawn) | 93.2* | · | 1.1 | -2.1 | · | 3.9
COCCn1c(SCC(=O)Nc2ccc3c(c2)OCCO3)nc2c(c1=O)SC(C)C2 (stereo not drawn) | 99.3* | 1.4 | 3.4 | 3.7 | 4.4 | 0.4
Cc1oc(-c2ccccc2Cl)nc1CS(=O)CC(=O)NCc1ccc(Cl)cc1 (stereo not drawn) | 98.7* | 1.0 | 15.0 | 12.2 | -0.5 | 15.5
O=C(c1ccc(S(=O)(=O)N2CCOCC2)cc1)N1CCN=C1SCc1cccnc1 | 98.9* | -0.9 | 6.5 | 3.8 | -9.2 | 2.4
COc1cccc2c(=O)n(CC(=O)N3CCc4ccccc43)ccc12 | -4.2 | 2.8 | 1.7 | 5.1 | -0.8 | 6.3
CCN1C(=O)/C(=C2/Sc3ccccc3N2CC)S/C1=N\c1ncn[nH]1 | 98.2* | 3.6 | 11.1 | -4.6 | -2.9 | -0.6
Cc1cc(/C=C2/C(=O)NN(c3ccccc3)C2=O)c(C)n1-c1cccc(O)c1 | 21.9 | 12.7 | 6.7 | -36.0 | 23.1 | -0.4
NC(=S)NNc1cccc2cccnc12 | 0.6 | 14.2 | -5.2 | 9.6 | -17.7 | 6.0
O=C(CSc1nc2ccccc2[nH]1)Nc1ccc2c(c1)OCCO2 | 99.1* | 1.5 | -4.6 | 2.2 | -9.1 | -3.1
O=[N+]([O-])c1ccc(C(O)CN2CCN(c3ccccc3)CC2)cc1 (stereo not drawn) | 7.0 | -6.0 | 3.8 | 4.3 | 3.3 | 10.8
C=CCN1C(=O)/C(=C/C=C2/N(CC)c3ccc(S(=O)(=O)N(C)C)cc3N2CC)SC1=S | 74.2 | 8.9 | -3.2 | -27.9 | -5.4 | -4.0
O=C(CCl)NCc1cc(-c2ccc(Cl)cc2)no1 | 96.9* | 1.2 | 10.6 | 2.6 | 11.9 | -2.7
COc1ccc2nc(N3C(=O)CNC3=S)sc2c1 | · | 18.2 | 9.2 | -1.3 | -7.2 | -13.4
CCS(=O)(=O)N1CCN(S(=O)(=O)c2ccc3ccccc3c2)CC1 | · | -6.2 | -4.1 | -4.1 | -0.7 | 1.9
CN(c1cccc(Cl)c1)S(=O)(=O)c1cccc(C(=O)NC2=NCCS2)c1 | 98.2* | -2.8 | 17.2 | 0.6 | -19.2 | -2.5
CC(c1nnc(SCC(=O)Nc2cccnc2Cl)n1Cc1ccccc1)N(C)C (stereo not drawn) | 86.8* | -0.7 | -5.0 | -2.3 | 7.9 | 3.2
O=C(O)c1ccc(N(c2ccccc2)c2ccccc2)cc1 | 98.5* | 2.4 | -4.5 | 10.2 | 23.0 | 3.6
COc1ccc(N2CCN(CCC3Oc4cc([N+](=O)[O-])ccc4NC3=O)CC2)cc1 (stereo not drawn) | 86.0* | 5.3 | -8.8 | -0.7 | -3.7 | 1.5
COCCN(C(=O)CSc1ccc2c(c1)OCCO2)c1c(N)n(CC(C)C)c(=O)[nH]c1=O | 94.3* | · | · | · | · | ·
Cc1ccc(S(=O)(=O)Nc2cc(C)c(O)cc2C)cc1 | 98.2* | -32.3 | -9.2 | -2.3 | -8.5 | 2.1
CCN(CC)c1ccc(NC(=O)CN2CCN(c3nc(C)cc(C)n3)CC2)cc1 | 98.0* | 10.4 | 7.8 | -7.0 | -19.1 | -8.2
Cc1ccccc1CSCC(=O)N/N=C/c1cccs1 | 97.9* | 0.1 | 1.9 | -2.3 | -8.6 | -1.1
C=CCc1cccc(CNc2nc3ccccc3n2CCN2CCOCC2)c1O | 15.2 | 5.8 | -1.1 | -0.6 | -5.9 | -11.6
CC(C)(C)c1nc(SCC(=O)Nc2ccc(N3CCOCC3)cc2)c2ccccc2n1 | 98.4* | -6.7 | -6.2 | 10.0 | -4.9 | 0.2
SMILES | ALR inh | M18AAP inhibitor | ZTA DNA inh | core dimer inh | NS3 helicase inh | EBNA-1 inh
Cn1c(-c2ccccc2)c[n+]2c1-c1ccccc1C2 | -7.8 | -9.1 | -7.9 | -4.9 | 9.1 | 0.6
Nc1nc(-c2ccc(-n3nncc3-c3ccco3)cc2)cs1 | -5.4 | -3.7 | 3.4 | 8.8 | -5.6 | -2.4
COc1cccc(Nc2nc(NCCO)c3ccccc3n2)c1 | -10.0 | -1.4 | -7.2 | -9.5 | -4.0 | -8.8
Cn1c(CO)cnc1SCC(=O)c1ccc(Cl)cc1 | 99.4* | -7.4 | 7.4 | -5.6 | 16.7 | -12.0
CCC(C)c1c(O)nc(SCC(=O)Nc2ccccc2)[nH]c1=O (stereo not drawn) | 99.2* | -0.9 | -3.0 | -5.0 | -3.9 | -7.1
COc1cccc(/C=N/n2c(COc3ccccc3)n[nH]c2=S)c1O | ? | 22.8 | -14.0 | 2.1 | 14.5 | 5.0
CC(OC(=O)c1ccc(NC(=O)CC#N)cc1)C(=O)Nc1ccc2c(c1)OCCO2 (stereo not drawn) | 97.3* | · | -10.9 | 11.0 | · | 0.0
Cc1nc(C)c(C(=O)OCC(=O)NCc2ccccc2)s1 | 22.7 | · | 7.0 | · | · | ·
Cc1ccc(C)c(NC(=O)CSc2sc3c(O)cc(=O)[nH]c3c2C#N)c1 | ? | 26.8 | 22.2 | 9.0 | 7.3 | 0.0
O=C(Nc1sc2c(c1C(=O)O)CCCC2)c1cccs1 | 31.1 | 1.4 | -8.9 | 5.0 | 26.5 | 0.9
O=C(O)COc1ccccc1/C=N/NC(=O)CN1CCN(S(=O)(=O)c2ccc(Br)cc2)CC1 | · | -1.9 | -5.8 | 1.6 | 11.3 | -2.7
CC1(C)Cc2c(c(-c3ccccc3)[nH]c(=O)c2C#N)CS1 | -0.1 | 1.7 | 11.1 | 6.9 | -5.3 | -6.3
O=C(CSc1nnc(NC(=O)C2CC2)s1)Nc1ccc(F)cc1F | -2.8 | 3.2 | 12.1 | -1.1 | -1.6 | 1.3
COc1ccc(C(=O)/C=C/c2ccc(O)cc2)cc1 | 98.5* | 6.2 | 0.5 | -5.6 | 4.3 | -9.0
N#Cc1ccc(CSc2nnc(NC(=O)CCc3nc4ccccc4c(=O)[nH]3)s2)cc1 | 60.5 | · | 8.6 | 10.0 | · | -3.1
CC(=O)c1ccc(NC(=O)CN2C(=O)NC3(CCc4ccccc43)C2=O)cc1 (stereo not drawn) | 53.8 | · | · | · | · | ·
CC(NCC(=O)Nc1ccccc1C(=O)NC1CC1)c1ccc(S(C)(=O)=O)cc1 (stereo not drawn) | -4.5 | · | -5.9 | · | · | ·
N#Cc1c(Nc2ccccc2Cl)s[nH]c1=O | 22.0 | 21.5 | 8.3 | 4.6 | 17.7 | 8.3
CCCCc1nnc(NC(=O)CN2C(=O)NC3(CCCCC3)C2=O)s1 | -0.6 | -2.0 | 6.7 | 2.8 | -4.4 | -6.6
COc1ccc(C(=O)Oc2ccc(/C=N/O)cc2)cc1 | 90.5* | -0.2 | -1.8 | -0.1 | -3.1 | 6.2
O=C(Nc1ccccc1C(=O)Nc1ccccc1C(=O)O)c1ccccc1 | 97.2* | -13.4 | 4.1 | 3.0 | -20.7 | 4.9
COCCNC(=O)CCCCCNS(=O)(=O)c1ccc(C)cc1 | -4.9 | -0.2 | 14.7 | -3.1 | 2.3 | 9.1
Nn1c(SCC(=O)Nc2ccc(N3CCOCC3)cc2)nnc1-c1cccc(F)c1 | 98.7* | · | -2.1 | · | · | ·
CCn1c(SCC(=O)c2ccccc2)nnc1-c1cccnc1 | 91.0* | -5.9 | -9.5 | 4.0 | 2.4 | 9.5
